# Several values for one entry are separate records, joined by “and”; a condition that tells them apart may be missing. Equal entries are not always repeated.
# Test system: HEK-293T
# Experiment: Multiplex assay against HEK293T
# Type: toxicity, cell-based
# Settings: human, 12 h, 1 µM, compound concentration 1 uM
# Outline: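 Imaging took place on a CQ1 microscope at 37°C and 5% CO2 once compound had been added to live cells stained at seeding with Hoechst33342, BioTracker Green Microtubule Cytoskeleton Dye, MitoTracker Red and Annexin V Alexa Fluor 680. CellPathfinder machine-learning gating classed cells as Hoechst high-intensity objects or normal cells, classed normal cells as having healthy, pyknosed or fragmented nuclei, and classed pyknosed cells as mitotic or apoptotic. Tubulin, mitochondrial-mass and membrane-permeability phenotypes are per cents of the healthy-nucleus cells.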
SMILES,Population Membrane Permeable-Phenotype (%),Population Mitotic Cells (%),Population Normal (%),Population Tubulin-Different-Phenotype (%),Total Cell Count,Population Apoptotic (%),Population Fragmented Nuclei (%),Population Healthy Nuclei (%),Population Hoechst High Intensity Objects (%),Population Mitochondria Different-Phenotype (%)
Cc1cc(O)c(-c2ccc([C@@H](C)CN(C)C)cc2)c2c1[nH]c(=O)c1sccc12,0% and 1% and 7.14%,88.89% [middle of 4 runs],72% and 71% and 100%,74% [middle of 4 runs],209 and 207 and 208 and 140,–,–,–,–,–
CNC[C@H](O)c1ccc(O)c(O)c1 [EPINEPHRINE],0%,80% and 43%,92% and 93%,26% and 27%,–,20% and 56%,6%,81%,7% and 6%,31% and 65%
CC(C)(C)c1ccc(S(=O)(=O)Nc2ccc(Cl)cc2C(=O)c2cc[n+]([O-])cc2)cc1 [VERCIRNON],0%,68% and 47%,92%,21% and 22%,428 and 424,32% and 52%,10% and 5%,77% and 84%,7%,33% and 51%
O=S(=O)(c1ccccc1)c1cnc2c(N3CCNCC3)cccc2c1 [INTEPIRDINE],0%,60% and 50%,92% and 89%,43% and 23%,403 and 336,40% and 50%,7%,80% and 74%,7% and 10%,54% and 69%

# Same assay, conditions: human, 12 h, 1 µM, compound concentration 1 uM
row,SMILES,Population Pyknosed Nuclei (%)
1,CNC[C@H](O)c1ccc(O)c(O)c1 [EPINEPHRINE],11%
2,CC(C)(C)c1ccc(S(=O)(=O)Nc2ccc(Cl)cc2C(=O)c2cc[n+]([O-])cc2)cc1 [VERCIRNON],12% and 10%
3,O=S(=O)(c1ccccc1)c1cnc2c(N3CCNCC3)cccc2c1 [INTEPIRDINE],12% and 17%

# Same assay, conditions: human, 12 h, 10 µM, compound concentration 10 uM
SMILES,Population Fragmented Nuclei (%),Population Membrane Permeable-Phenotype (%),Population Mitotic Cells (%),Population Normal (%),Population Pyknosed Nuclei (%),Population Tubulin-Different-Phenotype (%),Total Cell Count,Population Apoptotic (%),Population Healthy Nuclei (%),Population Mitochondria Different-Phenotype (%)
Cc1cc(O)c(-c2ccc([C@@H](C)CN(C)C)cc2)c2c1[nH]c(=O)c1sccc12,6% and 7% and 2.23% and 0.71%,0% and 2.04% and 9.09%,62.79% [middle of 4 runs],58% and 71% and 100%,75.89% [middle of 4 runs],60% and 72% and 75.51% and 63.64%,268 and 195 and 224 and 141,–,–,–
CNC[C@H](O)c1ccc(O)c(O)c1 [EPINEPHRINE],12% and 11%,1% and 0%,44% and 43%,90% and 59%,11% and 26%,39% and 25%,–,55% and 56%,75% and 61%,65% and 62%
CC(C)(C)c1ccc(S(=O)(=O)Nc2ccc(Cl)cc2C(=O)c2cc[n+]([O-])cc2)cc1 [VERCIRNON],6% and 4%,0% and 1%,69% and 60%,93% and 94%,10% and 13%,37% and 27%,451 and 344,30% and 39%,83% and 82%,35% and 51%
O=S(=O)(c1ccccc1)c1cnc2c(N3CCNCC3)cccc2c1 [INTEPIRDINE],8% and 4%,0%,48% and 53%,89% and 92%,18% and 15%,58% and 50%,326 and 349,51% and 46%,72% and 79%,70% and 76%

# Same assay, conditions: human, 12 h, 10 µM, compound concentration 10 uM
row,SMILES,Population Hoechst High Intensity Objects (%)
1,CC(C)(C)c1ccc(S(=O)(=O)Nc2ccc(Cl)cc2C(=O)c2cc[n+]([O-])cc2)cc1 [VERCIRNON],6% and 5%
2,O=S(=O)(c1ccccc1)c1cnc2c(N3CCNCC3)cccc2c1 [INTEPIRDINE],10% and 7%

# Same assay, conditions: human, 24 h, 1 µM, compound concentration 1 uM
SMILES,Population Apoptotic (%),Population Fragmented Nuclei (%),Population Hoechst High Intensity Objects (%),Population Membrane Permeable-Phenotype (%),Population Mitochondria Different-Phenotype (%),Population Mitotic Cells (%),Population Normal (%),Population Tubulin-Different-Phenotype (%),Total Cell Count,Population Healthy Nuclei (%)
Cc1cc(O)c(-c2ccc([C@@H](C)CN(C)C)cc2)c2c1[nH]c(=O)c1sccc12,65% and 68% and 44.06% and 39.32%,9% and 2.63% and 2.94%,21% and 1.72% and 0%,0% and 6.67%,89% [middle of 4 runs],34% and 31% and 55.94% and 60.68%,78% and 98.28% and 100%,67% [middle of 4 runs],230 and 205 and 232 and 136,–
CNC[C@H](O)c1ccc(O)c(O)c1 [EPINEPHRINE],19% and 36%,9%,5% and 7%,0% and 1%,25% and 41%,80% and 63%,94% and 92%,21% and 18%,–,80%
CC(C)(C)c1ccc(S(=O)(=O)Nc2ccc(Cl)cc2C(=O)c2cc[n+]([O-])cc2)cc1 [VERCIRNON],41% and 28%,8%,6% and 5%,0%,21% and 32%,58% and 71%,93% and 94%,15% and 16%,522 and 521,81%
O=S(=O)(c1ccccc1)c1cnc2c(N3CCNCC3)cccc2c1 [INTEPIRDINE],28% and 58%,6% and 7%,5%,0%,35% and 43%,71% and 41%,94%,26% and 14%,530 and 416,80% and 85%

# Same assay, conditions: human, 24 h, 1 µM, compound concentration 1 uM
row,SMILES,Population Pyknosed Nuclei (%)
1,CNC[C@H](O)c1ccc(O)c(O)c1 [EPINEPHRINE],9% and 10%
2,CC(C)(C)c1ccc(S(=O)(=O)Nc2ccc(Cl)cc2C(=O)c2cc[n+]([O-])cc2)cc1 [VERCIRNON],9%
3,O=S(=O)(c1ccccc1)c1cnc2c(N3CCNCC3)cccc2c1 [INTEPIRDINE],12% and 7%

# Same assay, conditions: human, 24 h, 10 µM, compound concentration 10 uM
SMILES,Population Apoptotic (%),Population Fragmented Nuclei (%),Population Membrane Permeable-Phenotype (%),Population Mitochondria Different-Phenotype (%),Population Mitotic Cells (%),Population Normal (%),Population Tubulin-Different-Phenotype (%),Total Cell Count,Population Healthy Nuclei (%),Population Pyknosed Nuclei (%)
Cc1cc(O)c(-c2ccc([C@@H](C)CN(C)C)cc2)c2c1[nH]c(=O)c1sccc12,73% and 85% and 61.29% and 65.71%,8% and 7% and 0.96% and 1.33%,1.92% [middle of 4 runs],92% [middle of 4 runs],34.29% [middle of 4 runs],63% and 74% and 99.52% and 100%,70% and 80% and 96.15% and 62.5%,290 and 203 and 210 and 150,–,–
CNC[C@H](O)c1ccc(O)c(O)c1 [EPINEPHRINE],50% and 80%,13% and 11%,0%,50% and 43%,50% and 19%,91% and 60%,36% and 25%,–,75% and 71%,11% and 17%
CC(C)(C)c1ccc(S(=O)(=O)Nc2ccc(Cl)cc2C(=O)c2cc[n+]([O-])cc2)cc1 [VERCIRNON],22% and 28%,10% and 7%,1% and 0%,15% and 31%,77% and 71%,96% and 94%,20% and 23%,594 and 437,77% and 82%,12% and 9%
O=S(=O)(c1ccccc1)c1cnc2c(N3CCNCC3)cccc2c1 [INTEPIRDINE],52% and 51%,11% and 9%,0%,50% and 61%,47% and 48%,93% and 95%,33% and 42%,439 and 458,75% and 82%,12% and 8%

# Same assay, conditions: human, 24 h, 10 µM, compound concentration 10 uM
row,SMILES,Population Hoechst High Intensity Objects (%)
1,CC(C)(C)c1ccc(S(=O)(=O)Nc2ccc(Cl)cc2C(=O)c2cc[n+]([O-])cc2)cc1 [VERCIRNON],3% and 5%
2,O=S(=O)(c1ccccc1)c1cnc2c(N3CCNCC3)cccc2c1 [INTEPIRDINE],6% and 4%

# Same assay, conditions: human, 48 h, 1 µM, compound concentration 1 uM
SMILES,Population Apoptotic (%),Population Hoechst High Intensity Objects (%),Population Membrane Permeable-Phenotype (%),Population Mitochondria Different-Phenotype (%),Population Mitotic Cells (%),Population Normal (%),Population Tubulin-Different-Phenotype (%),Total Cell Count,Population Fragmented Nuclei (%),Population Healthy Nuclei (%)
Cc1cc(O)c(-c2ccc([C@@H](C)CN(C)C)cc2)c2c1[nH]c(=O)c1sccc12,86% and 69% and 73.55% and 70.43%,24% [middle of 4 runs],0%,90% and 96% and 92% and 88.89%,29.57% [middle of 4 runs],75% and 74% and 99.03% and 100%,76% and 70% and 42.67% and 77.78%,249 and 212 and 206 and 135,–,–
CNC[C@H](O)c1ccc(O)c(O)c1 [EPINEPHRINE],16% and 35%,3%,1%,13% and 24%,83% and 64%,96%,9% and 15%,–,11% and 12%,81% and 78%
CC(C)(C)c1ccc(S(=O)(=O)Nc2ccc(Cl)cc2C(=O)c2cc[n+]([O-])cc2)cc1 [VERCIRNON],28% and 32%,2%,0% and 2%,16% and 14%,71% and 67%,97%,13% and 12%,834 and 877,16% and 14%,76% and 81%
O=S(=O)(c1ccccc1)c1cnc2c(N3CCNCC3)cccc2c1 [INTEPIRDINE],17% and 25%,4% and 3%,1% and 0%,25% and 26%,82% and 75%,95% and 96%,16% and 12%,866 and 641,12% and 13%,80% and 79%

# Same assay, conditions: human, 48 h, 1 µM, compound concentration 1 uM
row,SMILES,Population Pyknosed Nuclei (%)
1,CNC[C@H](O)c1ccc(O)c(O)c1 [EPINEPHRINE],7% and 8%
2,CC(C)(C)c1ccc(S(=O)(=O)Nc2ccc(Cl)cc2C(=O)c2cc[n+]([O-])cc2)cc1 [VERCIRNON],7% and 4%
3,O=S(=O)(c1ccccc1)c1cnc2c(N3CCNCC3)cccc2c1 [INTEPIRDINE],7% and 6%

# Same assay, conditions: human, 48 h, 10 µM, compound concentration 10 uM
SMILES,Population Apoptotic (%),Population Fragmented Nuclei (%),Population Membrane Permeable-Phenotype (%),Population Mitochondria Different-Phenotype (%),Population Mitotic Cells (%),Population Normal (%),Population Tubulin-Different-Phenotype (%),Total Cell Count,Population Healthy Nuclei (%),Population Pyknosed Nuclei (%)
Cc1cc(O)c(-c2ccc([C@@H](C)CN(C)C)cc2)c2c1[nH]c(=O)c1sccc12,86% and 87% and 92.81% and 91.73%,13% [middle of 4 runs],1% and 0% and 1.56%,92% and 100% and 87.5%,13% and 12% and 7.19% and 8.27%,59% and 65% and 99.52% and 100%,54% and 73% and 90.62% and 87.5%,223 [middle of 4 runs],–,–
CNC[C@H](O)c1ccc(O)c(O)c1 [EPINEPHRINE],33% and 69%,21% and 17%,0%,25% and 34%,66% and 30%,96% and 78%,11% and 13%,–,72% and 67%,5% and 14%
CC(C)(C)c1ccc(S(=O)(=O)Nc2ccc(Cl)cc2C(=O)c2cc[n+]([O-])cc2)cc1 [VERCIRNON],21% and 25%,13% and 12%,2% and 1%,12% and 18%,78% and 75%,96% and 97%,14% and 15%,929 and 586,81% and 80%,5% and 7%
O=S(=O)(c1ccccc1)c1cnc2c(N3CCNCC3)cccc2c1 [INTEPIRDINE],40% and 18%,14% and 11%,0%,45% and 38%,59% and 81%,95%,30% and 27%,606 and 673,75% and 82%,10% and 5%

# Same assay, conditions: human, 48 h, 10 µM, compound concentration 10 uM
row,SMILES,Population Hoechst High Intensity Objects (%)
1,CC(C)(C)c1ccc(S(=O)(=O)Nc2ccc(Cl)cc2C(=O)c2cc[n+]([O-])cc2)cc1 [VERCIRNON],3% and 2%
2,O=S(=O)(c1ccccc1)c1cnc2c(N3CCNCC3)cccc2c1 [INTEPIRDINE],4%

# Source: ChEMBL document CHEMBL5724801, “EUbOPEN Chemogenomics Library - Multiplex” (2024)
